Converted amounts (≈) assume the structure as drawn. The source made the active and inactive calls. No cut-off for these calls is given here.
Tests used:
[1] = Aqueous solubility of the compound at pH 7.4; assay type: physicochemical
Summary of the method: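 Aqueous solubility measured at pH 7.4.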

[2] = target: T1, Adenosine receptor A1 (Homo sapiens) (UniProt P30542); test: Displacement of [3H]-DPCPX from human adenosine A1 receptor expressed in HEK293 cell membranes at 0.1 uM after 90 mins relative to control
T1 sequence (whole entry): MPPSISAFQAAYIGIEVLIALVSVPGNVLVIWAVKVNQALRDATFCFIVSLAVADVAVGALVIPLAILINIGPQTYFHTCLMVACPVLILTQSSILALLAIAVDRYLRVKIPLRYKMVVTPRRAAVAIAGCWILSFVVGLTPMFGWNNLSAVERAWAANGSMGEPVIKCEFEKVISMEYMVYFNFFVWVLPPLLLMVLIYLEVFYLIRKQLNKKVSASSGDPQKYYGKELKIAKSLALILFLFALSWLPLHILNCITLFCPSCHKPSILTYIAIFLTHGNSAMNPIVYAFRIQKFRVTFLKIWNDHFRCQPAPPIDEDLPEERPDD
Summary of the method: (§1)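 Membranes from HEK-293 cells stably transfected with human A1, A2A or A3 receptor, pretreated with 1 U/ml ADA. Membranes are incubated 90 min at room temperature with gentle agitation. Tracer and buffer per receptor: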

Adenosine receptor A2b [3] = target: T2, Adenosine receptor A2b (Homo sapiens, UniProt P29275); test: Displacement of [3H]-MRS-1754 from human adenosine A2B receptor expressed in HEK293 cell membranes after 90 mins; conditions: read-out: Ki
T2 sequence (P29275 whole entry): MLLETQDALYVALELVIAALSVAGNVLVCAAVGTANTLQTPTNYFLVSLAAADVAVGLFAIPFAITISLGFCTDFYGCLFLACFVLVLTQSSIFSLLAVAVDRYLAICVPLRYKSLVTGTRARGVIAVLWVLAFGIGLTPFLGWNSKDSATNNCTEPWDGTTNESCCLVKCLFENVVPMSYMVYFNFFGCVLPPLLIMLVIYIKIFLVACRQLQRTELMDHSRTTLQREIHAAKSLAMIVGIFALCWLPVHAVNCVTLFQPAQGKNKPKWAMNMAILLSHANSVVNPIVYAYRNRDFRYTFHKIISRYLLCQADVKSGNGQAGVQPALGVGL
Summary of the method: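 Membranes from HEK-293 cells stably expressing human A2B, ADA-treated, incubated with 1.6 nM [3H]-MRS-1754 in 50 mM Tris pH 6.5, 5 mM MgCl2, 1 mM EDTA, 1 U/ml ADA. Incubation 90 min at room temperature. Filtration; nonspecific binding with 100 µM NECA. Eight compound concentrations, each in triplicate; Ki derived by fitting.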

[4] = target: Adenosine receptor A2a (Homo sapiens) (UniProt P29274); test: Displacement of [3H]-ZM241385 from human adenosine A2A receptor expressed in HEK293 cell membranes at 0.1 uM after 90 mins relative to control; summary of the method: as §1
Chain of Adenosine receptor A2a (Homo sapiens) (P29274 whole entry): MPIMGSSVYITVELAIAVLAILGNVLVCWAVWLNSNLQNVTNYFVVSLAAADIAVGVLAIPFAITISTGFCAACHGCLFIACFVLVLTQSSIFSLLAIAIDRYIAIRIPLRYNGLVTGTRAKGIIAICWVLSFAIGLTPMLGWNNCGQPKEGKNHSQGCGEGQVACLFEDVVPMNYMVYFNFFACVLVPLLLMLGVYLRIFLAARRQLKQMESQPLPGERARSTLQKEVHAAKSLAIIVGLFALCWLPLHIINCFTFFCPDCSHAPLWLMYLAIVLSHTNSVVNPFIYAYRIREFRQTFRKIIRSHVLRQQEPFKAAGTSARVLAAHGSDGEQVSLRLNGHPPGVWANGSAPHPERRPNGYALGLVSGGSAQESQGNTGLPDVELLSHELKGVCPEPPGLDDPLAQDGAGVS

[5] = target: T3, Adenosine receptor A3 (Homo sapiens) (UniProt P0DMS8); test: Displacement of [3H]-HEMADO from human adenosine A3 receptor expressed in HEK293 cell membranes at 1 uM after 90 mins relative to control; summary of the method: as §1
T3 sequence (whole entry): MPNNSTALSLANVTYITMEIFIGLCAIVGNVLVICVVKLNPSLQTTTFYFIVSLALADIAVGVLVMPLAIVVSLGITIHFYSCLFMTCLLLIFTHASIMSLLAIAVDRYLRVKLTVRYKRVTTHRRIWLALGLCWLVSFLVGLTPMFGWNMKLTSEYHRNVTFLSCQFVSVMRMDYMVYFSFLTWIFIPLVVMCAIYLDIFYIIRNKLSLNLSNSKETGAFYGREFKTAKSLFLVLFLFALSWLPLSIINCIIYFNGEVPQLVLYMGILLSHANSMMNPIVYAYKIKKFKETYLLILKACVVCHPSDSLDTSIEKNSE

Adenosine receptor A2b [6] = target: T2, Adenosine receptor A2b; test: Antagonist activity at human adenosine A2B receptor expressed in HEK293 cells assessed as inhibition of NECA-induced increase in cAMP accumulation incubated for 15 mins followed by agonist treatment for 15 mins by HTRF assay; assay type: functional, cell-based
Summary of the method: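 HEK-293 cells overexpressing human A2B, 24 h cultures, are pretreated with 1 U/mL ADA for 90 min at 37°C. Cells are harvested and preincubated with increasing compound concentrations for 15 min at room temperature in DMEM with ADA.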

Adenosine receptor A2b [7] = target: T2, Adenosine receptor A2b; test: Antagonist activity at human adenosine A2B receptor expressed in mouse NIH/3T3 cells assessed as inhibition of NECA-induced IL-6 release incubated for 15 mins followed by agonist treatment for 15 mins by HTRF assay; assay type: cell-based
[8] = Cmax in C57BL/6J mouse at 10 mg/kg, po; assay type: ADME, organism-based; set-up: dose 10 mg/kg, route oral; conditions: in vivo
Summary of the method: (§2)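 Oral dosing at 10 mg/Kg in C57BL/6J mice. Vehicle is DMAC (10%), CrEL (10%), PEG300 (10%) in water, pH ~9, or, for one compound, DMSO (10%), CrEL (10%), PEG300 (10%) in water, pH ~7.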

[9] = AUC (0 to t) in C57BL/6J mouse at 10 mg/kg, po; assay type: ADME, organism-based; conditions: in vivo; summary of the method: as §2
[10] = Half life in C57BL/6J mouse at 10 mg/kg, po; assay type: ADME, organism-based; conditions: in vivo; summary of the method: as §2
[11] = Oral bioavailability in C57BL/6J mouse at 10 mg/kg; assay type: ADME, organism-based; conditions: in vivo; summary of the method: as §2
Liver [12] = test: Metabolic stability in mouse liver microsomes; assay type: ADME, microsome
Liver [13] = test: Metabolic stability in rat liver microsomes; assay type: ADME, microsome
Liver [14] = test: Metabolic stability in human liver microsomes; assay type: ADME, microsome
P-gp = test: Substrate activity at P-gp (unknown origin) assessed as ratio of permeability from basolateral to apical side over apical to basolateral side; assay type: ADME; conditions: human, not told
[15] = Inhibition of CYP450 (unknown origin); assay type: ADME, Homo sapiens
MDCK = test: Cytotoxicity against MDCK cells; assay type: cell-based; conditions: Canis lupus familiaris
HepG2 = test: Cytotoxicity against human HepG2 cells; assay type: cell-based
[16] = target: Voltage-gated inwardly rectifying potassium channel KCNH2 (Homo sapiens, UniProt Q12809); test: Inhibition of human ERG
Chain of Voltage-gated inwardly rectifying potassium channel KCNH2 (Q12809 whole entry): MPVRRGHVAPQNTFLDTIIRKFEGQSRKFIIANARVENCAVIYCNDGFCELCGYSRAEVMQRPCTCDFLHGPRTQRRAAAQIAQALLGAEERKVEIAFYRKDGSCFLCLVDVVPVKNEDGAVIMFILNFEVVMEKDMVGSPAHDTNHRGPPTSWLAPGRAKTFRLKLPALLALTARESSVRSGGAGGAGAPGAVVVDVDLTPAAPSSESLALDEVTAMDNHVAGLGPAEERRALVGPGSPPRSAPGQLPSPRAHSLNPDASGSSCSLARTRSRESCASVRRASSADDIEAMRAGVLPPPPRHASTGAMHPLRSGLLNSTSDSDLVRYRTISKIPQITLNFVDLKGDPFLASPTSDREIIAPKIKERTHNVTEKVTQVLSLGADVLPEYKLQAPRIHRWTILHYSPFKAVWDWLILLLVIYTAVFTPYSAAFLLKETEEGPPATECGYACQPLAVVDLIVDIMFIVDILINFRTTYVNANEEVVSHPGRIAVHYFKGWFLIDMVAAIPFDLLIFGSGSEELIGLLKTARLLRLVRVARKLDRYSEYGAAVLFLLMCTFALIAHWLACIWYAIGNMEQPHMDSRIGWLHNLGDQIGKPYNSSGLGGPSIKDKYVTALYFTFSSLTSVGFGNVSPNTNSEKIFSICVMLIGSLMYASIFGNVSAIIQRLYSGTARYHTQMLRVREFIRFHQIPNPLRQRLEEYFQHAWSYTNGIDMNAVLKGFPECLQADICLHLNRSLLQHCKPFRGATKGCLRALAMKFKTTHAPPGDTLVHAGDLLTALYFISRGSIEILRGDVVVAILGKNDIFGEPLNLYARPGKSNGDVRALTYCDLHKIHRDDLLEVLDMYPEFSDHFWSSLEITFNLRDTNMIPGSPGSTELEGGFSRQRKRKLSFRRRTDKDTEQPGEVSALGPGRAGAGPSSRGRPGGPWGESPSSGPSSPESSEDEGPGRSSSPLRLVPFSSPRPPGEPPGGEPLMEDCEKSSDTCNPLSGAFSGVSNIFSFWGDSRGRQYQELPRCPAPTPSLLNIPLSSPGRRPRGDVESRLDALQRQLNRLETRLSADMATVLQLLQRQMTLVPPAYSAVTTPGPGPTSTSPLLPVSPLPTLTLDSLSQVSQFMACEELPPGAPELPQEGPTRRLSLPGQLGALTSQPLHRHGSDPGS

Mus musculus [17] = test: Antiinflammatory activity in ovalbumin-induced allergic asthma mouse model assessed as reduction in total cell count in bronchoalveolar lavage fluid at 3 mg/kg administered ip bid; assay type: functional, organism-based
Mus musculus [18] = test: Antiinflammatory activity in […] allergic asthma mouse model assessed as inhibition of airway hyper-responsiveness at 3 mg/kg administered ip bid; assay type: functional, organism-based

Compound | solubility [1] | inhibition [2] | Ki (Adenosine receptor A2b [3]) | inhibition [4] | inhibition [5] | Ki (Adenosine receptor A2b [6]) | IC50 (Adenosine receptor A2b [7]) | Cmax [8] | AUC(0-t) [9] | half-life [10] | bioavailability [11] | Stability (Liver [12]) | Stability (Liver [13]) | Stability (Liver [14]) | also measured
CCCn1c(=O)c2[nH]c(-c3cnn(CC#Cc4cccc(C(=O)O)c4)c3)nc2n(CCC)c1=O | 529 µM (≈ 244 µg/mL) | 20% | 5.3 nM | 32% | 0% | 1.8 nM | 2000 nM | 1.9 µM | 2.2 µM·h | 1.8 h | 10% | Stable | Stable | Stable | efflux ratio (P-gp): 12
CCCn1c(=O)c2[nH]c(-c3cnn(CC#Cc4cccc(OC(F)(F)F)c4)c3)nc2n(CCC)c1=O | < 6 µM | 39% | 3.6 nM | 27% | 6% | 8.8 nM | 90 nM | 6.6 µM | 67 µM·h | 5 h | 42% | Stable | Stable | Stable | –
CCCn1c(=O)c2[nH]c(-c3cnn(CC#Cc4cccc(OC(F)(F)F)c4)c3)nc2n(CC)c1=O | 21 µM (≈ 10.2 µg/mL) | 17% | 13 nM | 37% | 0% | 8 nM | 107 nM | 13 µM | 60 µM·h | 6.1 h | 76% | Stable | Stable | Stable | IC50 [15]: > 10000 nM; IC50 (MDCK): > 100000 nM; IC50 (HepG2): > 100000 nM; IC50 [16]: > 25000 nM; Activity (Mus musculus [17]): Active; inhibition (Mus musculus [18]): Active
CCCn1c(=O)c2[nH]c(-c3cnn(CC#Cc4ccc(C#N)cc4)c3)nc2n(CCC)c1=O | – | 14% | 14 nM | 29% | 14% | – | – | – | – | – | – | – | – | – | –
CCCn1c(=O)c2[nH]c(-c3cnn(CC#Cc4cccc(C(F)(F)F)c4)c3)nc2n(CCC)c1=O | – | 43% | 4.9 nM | 64% | 32% | – | – | – | – | – | – | – | – | – | –
